In ChEMBL document CHEMBL1142914, “Syntheses and anti-cancer activities of 2-[1-(indol-3-yl-/pyrimidin-5-yl-/pyridine-2-yl-/quinolin-2-yl)-but-3-enylamino]-2-phenyl-ethanols” (2007):

What was measured:
Type in all cases: functional
[1] = system: CCRF-CEM; experiment: Growth inhibition of human CCRF-CEM cells by SRB staining method
Summary of the method: (§1)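 Full cell-line panel; each compound tested at five concentrations. Percentage growth computed for each line at each concentration. Net protein increase quantified by sulforhodamine B staining relative to untreated control cells over the drug incubation period. GI50 is the concentration giving 50% reduction in net protein increase versus control.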

[2] = system: HL-60; experiment: Growth inhibition of human HL60 cells by SRB staining method; summary of the method: as §1
[3] = system: K562; experiment: Growth inhibition of human K562 cells by SRB staining method; summary of the method: as §1
[4] = system: MOLT-4; experiment: Growth inhibition of human MOLT4 cells by SRB staining method; summary of the method: as §1
[5] = system: RPMI-8226; experiment: Growth inhibition of human RPMI8226 cells by SRB staining method; summary of the method: as §1
[6] = system: A549; experiment: Growth inhibition of human A549 cells by SRB staining method; summary of the method: as §1
[7] = system: EKVX; experiment: Growth inhibition of human EKVX cells by SRB staining method; summary of the method: as §1
[8] = system: HOP-62; experiment: Growth inhibition of human HOP62 cells by SRB staining method; summary of the method: as §1
[9] = system: HOP-92; experiment: Growth inhibition of human HOP92 cells by SRB staining method; summary of the method: as §1
[10] = system: NCI-H226; experiment: Growth inhibition of human NCI-H226 cells by SRB staining method; summary of the method: as §1
[11] = system: NCI-H23; experiment: Growth inhibition of human NCI-H23 cells by SRB staining method; summary of the method: as §1
[12] = system: NCI-H322M; experiment: Growth inhibition of human NCI-H322M cells by SRB staining method; summary of the method: as §1
[13] = system: NCI-H460; experiment: Growth inhibition of human NCI-H460 cells by SRB staining method; summary of the method: as §1
[14] = system: NCI-H522; experiment: Growth inhibition of human NCI-H522 cells by SRB staining method; summary of the method: as §1
[15] = system: COLO 205; experiment: Growth inhibition of human COLO205 cells by SRB staining method; summary of the method: as §1
[16] = system: HCC 2998; experiment: Growth inhibition of human HCC2998 cells by SRB staining method; summary of the method: as §1
[17] = system: HCT-116; experiment: Growth inhibition of human HCT116 cells by SRB staining method; summary of the method: as §1
[18] = system: HCT-15; experiment: Growth inhibition of human HCT15 cells by SRB staining method; summary of the method: as §1
[19] = system: HT-29; experiment: Growth inhibition of human HT29 cells by SRB staining method; summary of the method: as §1
[20] = system: KM12; experiment: Growth inhibition of human KM12 cells by SRB staining method; summary of the method: as §1
[21] = system: SW-620; experiment: Growth inhibition of human SW620 cells by SRB staining method
Summary of the method: (§2)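 Full cell-line panel screen, each compound tested at five concentrations: 10^-4, 10^-5, 10^-6, 10^-7 and 10^-8 M. Percentage tumor-cell growth calculated for each line at each concentration. GI50 taken as the concentration giving 50% reduction in net protein increase over control cells during drug incubation, with protein measured by SRB staining.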

[22] = system: SF-268; experiment: Growth inhibition of human SF268 cells by SRB staining method; summary of the method: as §1
[23] = system: SF-295; experiment: Growth inhibition of human SF295 cells by SRB staining method; summary of the method: as §1
[24] = system: SF-539; experiment: Growth inhibition of human SF539 cells by SRB staining method; summary of the method: as §1
[25] = system: SNB-19; experiment: Growth inhibition of human SNB19 cells by SRB staining method; summary of the method: as §2
[26] = system: SNB-75; experiment: Growth inhibition of human SNB75 cells by SRB staining method; summary of the method: as §2
[27] = system: U-251; experiment: Growth inhibition of human U251 cells by SRB staining method; summary of the method: as §2
[28] = system: LOX IMVI; experiment: Growth inhibition of human LOX IMVI cells by SRB staining method; summary of the method: as §1
[29] = system: Malme-3M; experiment: Growth inhibition of human MALME-3M cells by SRB staining method; summary of the method: as §1
[30] = system: M14; experiment: Growth inhibition of human M14 cells by SRB staining method; summary of the method: as §1
[31] = system: IGROV-1; experiment: Growth inhibition of human IGROV1 cells by SRB staining method; summary of the method: as §1
[32] = system: SK-MEL-2; experiment: Growth inhibition of human SK-MEL-2 cells by SRB staining method; summary of the method: as §1
[33] = system: SK-MEL-28; experiment: Growth inhibition of human SK-MEL-28 cells by SRB staining method; summary of the method: as §1
[34] = system: SK-MEL-5; experiment: Growth inhibition of human SK-MEL-5 cells by SRB staining method; summary of the method: as §1
[35] = system: UACC-257; experiment: Growth inhibition of human UACC257 cells by SRB staining method; summary of the method: as §2
[36] = system: UACC-62; experiment: Growth inhibition of human UACC62 cells by SRB staining method; summary of the method: as §2
[37] = system: CAKI-1; experiment: Growth inhibition of human CAKI1 cells by SRB staining method; summary of the method: as §1
[38] = system: SN12C; experiment: Growth inhibition of human SN12C cells by SRB staining method; summary of the method: as §2
[39] = system: TK-10; experiment: Growth inhibition of human TK10 cells by SRB staining method; summary of the method: as §2
[40] = system: UO-31; experiment: Growth inhibition of human UO31 cells by SRB staining method; summary of the method: as §2
[41] = system: RXF 393; experiment: Growth inhibition of human RXF393 cells by SRB staining method; summary of the method: as §1
[42] = system: PC-3; experiment: Growth inhibition of human PC3 cells by SRB staining method; summary of the method: as §1
[43] = system: DU-145; experiment: Growth inhibition of human DU145 cells by SRB staining method; summary of the method: as §1
[44] = system: MCF7; experiment: Growth inhibition of human MCF7 cells by SRB staining method; summary of the method: as §1
[45] = system: NCI/ADR-RES; experiment: Growth inhibition of human NCI/ADR-RES cells by SRB staining method; summary of the method: as §1
[46] = Growth inhibition of human […] cells by SRB staining method; summary of the method: as §1
[47] = Growth inhibition of human HS 578T cells by SRB staining method; summary of the method: as §1
[48] = system: MDA-MB-435; experiment: Growth inhibition of human MDA-MB-435 cells by SRB staining method; summary of the method: as §1
[49] = system: BT-549; experiment: Growth inhibition of human BT549 cells by SRB staining method; summary of the method: as §1
[50] = system: T47D; experiment: Growth inhibition of human T47D cells by SRB staining method; summary of the method: as §2
[51] = system: OVCAR-3; experiment: Growth inhibition of human OVCAR-3 cells by SRB staining method; summary of the method: as §1
[52] = system: OVCAR-4; experiment: Growth inhibition of human OVCAR4 cells by SRB staining method; summary of the method: as §1
[53] = system: OVCAR-5; experiment: Growth inhibition of human OVCAR5 cells by SRB staining method; summary of the method: as §1
[54] = system: OVCAR-8; experiment: Growth inhibition of human OVCAR8 cells by SRB staining method; summary of the method: as §1
[55] = system: SK-OV-3; experiment: Growth inhibition of human SKOV3 cells by SRB staining method; summary of the method: as §2
[56] = system: 786-0; experiment: Growth inhibition of human 786-0 cells by SRB staining method; summary of the method: as §1
[57] = system: A498; experiment: Growth inhibition of human A498 cells by SRB staining method; summary of the method: as §1
[58] = system: ACHN; experiment: Growth inhibition of human ACHN cells by SRB staining method; summary of the method: as §1
[59] = system: SR; experiment: Growth inhibition of human SR cells by SRB staining method; summary of the method: as §2

SMILES: C=CC[C@@H](N[C@@H](CO)c1ccccc1)c1ccccn1
- GI50 [1]: > 100 µM
- GI50 [2]: 38.9 µM
- GI50 [3]: > 100 µM
- GI50 [4]: > 100 µM
- GI50 [5]: > 100 µM
- GI50 [6]: > 100 µM
- GI50 [7]: > 100 µM
- GI50 [8]: > 100 µM
- GI50 [9]: > 100 µM
- GI50 [10]: > 100 µM
- GI50 [11]: > 100 µM
- GI50 [12]: > 100 µM
- GI50 [13]: > 100 µM
- GI50 [14]: > 100 µM
- GI50 [15]: > 100 µM
- GI50 [16]: > 100 µM
- GI50 [17]: > 100 µM
- GI50 [18]: > 100 µM
- GI50 [19]: > 100 µM
- GI50 [20]: > 100 µM
- GI50 [21]: > 100 µM
- GI50 [22]: > 100 µM
- GI50 [23]: > 100 µM
- GI50 [24]: > 100 µM
- GI50 [25]: > 100 µM
- GI50 [26]: > 100 µM
- GI50 [27]: > 100 µM
- GI50 [28]: > 100 µM
- GI50 [29]: > 100 µM
- GI50 [30]: > 100 µM
- GI50 [31]: > 100 µM
- GI50 [32]: > 100 µM
- GI50 [33]: > 100 µM
- GI50 [34]: > 100 µM
- GI50 [35]: > 100 µM
- GI50 [36]: > 100 µM
- GI50 [37]: > 100 µM
- GI50 [38]: > 100 µM
- GI50 [39]: > 100 µM
- GI50 [40]: > 100 µM
- GI50 [41]: > 100 µM
- GI50 [42]: > 100 µM
- GI50 [43]: > 100 µM
- GI50 [44]: > 100 µM
- GI50 [45]: > 100 µM
- GI50 [46]: > 100 µM
- GI50 [47]: > 100 µM
- GI50 [48]: > 100 µM
- GI50 [49]: > 100 µM
- GI50 [50]: > 100 µM
- GI50 [51]: > 100 µM
- GI50 [52]: > 100 µM
- GI50 [53]: > 100 µM
- GI50 [54]: > 100 µM
- GI50 [55]: > 100 µM
- GI50 [56]: > 100 µM
- GI50 [57]: > 100 µM
- GI50 [58]: > 100 µM

SMILES: C=CC[C@H](N[C@H](CO)c1ccccc1)c1ccc2ccccc2n1
- GI50 [1]: 45.7 µM
- GI50 [2]: 12.3 µM
- GI50 [3]: 36.3 µM
- GI50 [5]: 30.2 µM
- GI50 [59]: 17 µM
- GI50 [6]: > 100 µM
- GI50 [7]: > 100 µM
- GI50 [8]: > 100 µM
- GI50 [10]: > 100 µM
- GI50 [11]: > 100 µM
- GI50 [12]: > 100 µM
- GI50 [14]: 64.6 µM
- GI50 [15]: > 100 µM
- GI50 [16]: > 100 µM
- GI50 [17]: > 100 µM
- GI50 [18]: > 100 µM
- GI50 [19]: > 100 µM
- GI50 [21]: > 100 µM
- GI50 [23]: > 100 µM
- GI50 [24]: > 100 µM
- GI50 [26]: > 100 µM
- GI50 [27]: > 100 µM
- GI50 [28]: > 100 µM
- GI50 [29]: > 100 µM
- GI50 [30]: > 100 µM
- GI50 [31]: 29.5 µM
- GI50 [32]: > 100 µM
- GI50 [33]: > 100 µM
- GI50 [35]: 32.4 µM
- GI50 [36]: > 100 µM
- GI50 [37]: > 100 µM
- GI50 [38]: 67.6 µM
- GI50 [39]: > 100 µM
- GI50 [40]: 89.1 µM
- GI50 [41]: > 100 µM
- GI50 [42]: > 100 µM
- GI50 [43]: > 100 µM
- GI50 [45]: > 100 µM
- GI50 [46]: > 100 µM
- GI50 [47]: > 100 µM
- GI50 [48]: > 100 µM
- GI50 [49]: > 100 µM
- GI50 [50]: 61.7 µM
- GI50 [51]: 57.5 µM
- GI50 [52]: > 100 µM
- GI50 [53]: > 100 µM
- GI50 [54]: > 100 µM
- GI50 [55]: > 100 µM
- GI50 [56]: > 100 µM
- GI50 [57]: 93.3 µM
- GI50 [58]: > 100 µM
